Bioassay records as filed in PubChem BioAssay.
Most compounds without a hit are left out; they make up all but 3.4% or so of the library.
LANA-H2B inh = blocks KSHV LANA binding to histone H2A/H2B; Q9QR71; cell-free LANA-H2A/H2B peptide, fluorescence polarization; inhibition, % (concentration not given with the values); 320,000 tested, 0.6% active; in the data active = inhibition mostly above about 10%, no sharp cut-off; inactive = mostly below about 6.7%
TRPN1 ag = agonists of zebrafish TRPN1 channel; HEK293 zebrafish TRPN1-YFP, Fluo-8 calcium fluorescence; 100% = response to 87 µM carbachol; activation, % at 3 µM; 220,000 tested, 0.18% active; AID 1424;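 active = activation above its plate's cutoff, the mean activation of test wells on that plate plus 3 SD, cut at about 19% in these data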
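Control set: carbachol 87 µM as high control, DMSO as low control; system: HEK293 stable line with zebrafish TRPN1-YFP; read-out: % activation versus carbachol response; detection: intracellular calcium fluorescence with Fluo-8; doses: single test compound dose, 3 µM nominal, 0.3% DMSO; schedule: dye 1 h 37 °C plus 30 min RT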
TRPML3 agonist = agonists of human TRPML3 channel. 220,000 tested, 0.29% active. HEK293 TRPML3-YFP, Fluo-8 calcium fluorescence; 100% = the carbachol control signal. activation, % at 3 µM;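 active = activation above its plate's cutoff, the mean activation of the plate's test wells plus 3 SD, cut at about 12% in these data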
Target sequence (Q8TDD5 whole entry, looked up): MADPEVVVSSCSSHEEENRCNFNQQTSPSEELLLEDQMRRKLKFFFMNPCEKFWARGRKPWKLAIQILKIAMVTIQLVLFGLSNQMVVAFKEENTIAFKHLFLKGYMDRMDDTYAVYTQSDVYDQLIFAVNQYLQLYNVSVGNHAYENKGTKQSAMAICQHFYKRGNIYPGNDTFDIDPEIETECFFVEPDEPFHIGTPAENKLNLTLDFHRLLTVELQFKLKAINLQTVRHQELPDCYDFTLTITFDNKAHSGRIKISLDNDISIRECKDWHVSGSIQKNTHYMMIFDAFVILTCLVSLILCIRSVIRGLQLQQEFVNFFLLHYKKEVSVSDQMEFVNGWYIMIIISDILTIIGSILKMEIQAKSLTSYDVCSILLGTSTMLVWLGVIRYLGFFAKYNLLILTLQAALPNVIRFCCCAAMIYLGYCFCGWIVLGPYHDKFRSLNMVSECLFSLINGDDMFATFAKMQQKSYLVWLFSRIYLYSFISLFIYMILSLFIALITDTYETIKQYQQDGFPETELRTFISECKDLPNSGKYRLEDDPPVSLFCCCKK
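Test system: HEK293 cells stably carrying human TRPML3-YFP; Doses: single dose, 3 µM final nominal compound, 0.3% DMSO final; Schedule: dye loading 1 h 37 °C then 30 min ambient, 125 s read; Technique: Fluo-8 calcium fluorescence; Benchmarks: high control carbachol 87 µM, low control DMSO.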
TAAR1 agonist = agonists of human TAAR1 | 360,000 tested, 0.99% active | activation, % at 3 µM | CHO RD-HGA16 TAAR1, Fluo-8 calcium fluorescence; vehicle wells 0%, saturating PEA agonist 100%;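 active = activation above the mean activation of all test compounds in the run plus 3 SD, cut at about 38% in these data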
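Benchmarks: low control DMSO, high control PEA (EC100); System: CHO RD-HGA16 cells carrying human TAAR1 plus Gα16; Detection: Fluo-8 fluorescence, 5 s baseline then 140 s kinetic read; Schedule: 17-24 h plating, Fluo-8 75 min 37 °C, 30 min RT; Read-out basis: % activation from peak over basal fluorescence ratio, DMSO-to-PEA scaled.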
TAAR1 antag = antagonists of human TAAR1; CHO RD-HGA16 TAAR1, Fluo-8 calcium fluorescence, antagonist; 360,000 tested, 1.5% active; inhibition, % at 3 µM;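 active = inhibition above a per-plate cutoff, the mean inhibition of test compounds on that plate plus 3 SD, cut at about 49% in these data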
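Assay system: CHO-derived RD-HGA16 cells stably expressing human TAAR1 plus Gα16. Timing: 140 s kinetic read after compound, 140 s after agonist. Technique: kinetic Fluo-8 calcium fluorescence measurement. Measure: % inhibition of agonist calcium response.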
GPR7 antag = antagonists of human GPR7 (neuropeptides B/W receptor 1). P48145. 290,000 tested, 1.1% active. AID 1861. GPR7-expressing cells, fluorescence antagonist assay. inhibition, % at 4.4 µM; in the data active = inhibition above about 16%, passing the limit was not always enough;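 also: cells stimulated with the agonist NPW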
TAAR1 ag confirm = human TAAR1 agonism, confirmed | shares compounds with TAAR1 agonist | CHO RD-HGA16 TAAR1, Fluo-8 calcium fluorescence; scaled: DMSO 0%, maximal phenethylamine 100% | activation, % at 3 µM | 2,400 tested, 82% active | AID 651783;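 active = activation above a cutoff set at the run's mean compound activation plus 3 SD, cut at about 39% in these data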
Ga16 nonsel ag = nonselective agonism, TAAR1 counter-screen. shares compounds with TAAR1 agonist. CHO-Ga16 parental, Fluo-8 calcium fluorescence; normalized to maximal ATP response, DMSO zero. activation, % at 3 µM. 2,400 tested, 50% active;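 active = activation above the run cutoff, the mean activation over all tested wells plus 3 SD, cut at about 12% in these data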
TAAR1 desensitize = TAAR1 response desensitization, agonist counter-screen | shares compounds with TAAR1 agonist | CHO RD-HGA16 hTAAR1, Fluo-8 calcium, beta-PEA response inhibition | inhibition, % at 3 µM | 2,400 tested, 46% active | AID 651951;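 active = inhibition above the run cutoff, the mean inhibition of all test compounds plus 3 SD, cut at about 49% in these data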;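 also: beta-PEA stimulus applied at its EC80; loss of beta-PEA calcium signal after compound pretreatment read as receptor desensitization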
Ga16 antag count = counter-screen for TAAR1 agonists: nonselective Ga16 antagonists; 2,400 tested, 39% active; inhibition, % at 3 µM; shares compounds with TAAR1 agonist; CHO-Ga16 ATP-induced calcium, Fluo-8 fluorescence; AID 651952;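 active = inhibition above the plate's mean compound inhibition plus 3 SD, computed per plate, cut at about 22% in these data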
A number is an active result.

Results for COc1ccccc1C(=O)NC(=O)COC(=O)CN1C(=O)NC2(CCCCC2C)C1=O (centres undefined) ?
LANA-H2B inh: inactive; TAAR1 agonist: inactive; TAAR1 antag: inactive

How did CC(C)(C)NC(=O)CN(C(=O)CNS(=O)(=O)c1ccc(Cl)cc1)c1ccc2c(c1)OCCO2 do in these assays?
LANA-H2B inh: inactive; TAAR1 agonist: 72.2; TAAR1 antag: inactive; GPR7 antag: inactive; TAAR1 ag confirm: 100.2; Ga16 nonsel ag: 45.2; TAAR1 desensitize: inactive; Ga16 antag count: inactive

Results for COc1ccccc1-c1nnc2sc(-c3ccc(N(C)C)cc3)nn12 ?
LANA-H2B inh: inactive; TRPN1 ag: inactive; TRPML3 agonist: inactive; TAAR1 agonist: inactive; TAAR1 antag: inactive; GPR7 antag: inactive

Results for CCN1C(=O)N[C@H]2C[C@@H](c3ccccc3)[C@@H](C)[C@@H](C(=O)N3CCCC3)C[C@H]21 ?
TAAR1 agonist: inactive; TAAR1 antag: inactive

Results for COc1ccc(CC(=O)Nc2cc(F)ccc2F)cc1S(=O)(=O)N1CCOCC1 ?
TAAR1 agonist: inactive; TAAR1 antag: inactive

Results for CC(C)C(N)c1csc(Nc2ccc(C(=O)c3ccccc3)cc2)n1 (centres undefined) ?
TAAR1 agonist: 47.6; TAAR1 antag: inactive; TAAR1 ag confirm: 61.5; Ga16 nonsel ag: 14.4; TAAR1 desensitize: inactive; Ga16 antag count: 24.6

How did CN1CCCCC(NC(=O)c2cccc(F)c2)C1=O (centres undefined) do in these assays?
TAAR1 agonist: inactive; TAAR1 antag: inactive

How did COc1ccc(-n2nc3c(N4CCC(C(=O)NCc5ccccc5C)CC4)nnc(C)c3c2C)cc1 do in these assays?
LANA-H2B inh: inactive; GPR7 antag: inactive

Results for CCOC(=O)C1=C(C(=O)OCC)C2N(Cc3ccc(C(F)(F)F)cc3)c3ccccc3[C@@]23C[C@@H](C(=O)OC)N(S(=O)(=O)c2ccc(OC)cc2)C3=N1 (some centres undefined) ?
TAAR1 agonist: inactive; TAAR1 antag: inactive

What do the screens show for `Cc1ccc(-n2nnc3c(=O)n(Cc4cc(C)ccc4C)cnc32)cc1`?
LANA-H2B inh: inactive; TRPN1 ag: inactive; TRPML3 agonist: inactive; TAAR1 agonist: 43.1; TAAR1 antag: 94.9; GPR7 antag: inactive; TAAR1 ag confirm: 70.8; Ga16 nonsel ag: 35.0; TAAR1 desensitize: 86.8; Ga16 antag count: 52.6

Results for O=C(NN1C(=O)C2C(c3ccccc3)C=CC(c3ccccc3)C2C1=O)c1cccc(Br)c1 (centres undefined) ?
LANA-H2B inh: inactive; TRPN1 ag: inactive; TRPML3 agonist: inactive; TAAR1 agonist: 69; TAAR1 antag: 87; GPR7 antag: inactive; TAAR1 ag confirm: 79; Ga16 nonsel ag: 72; TAAR1 desensitize: 85; Ga16 antag count: 81

Results for Cc1cc(N/N=C/c2cccc(F)c2)nc(NCc2ccccc2)n1 ?
LANA-H2B inh: inactive; TRPN1 ag: inactive; TRPML3 agonist: inactive; TAAR1 agonist: 60; TAAR1 antag: inactive; GPR7 antag: inactive; TAAR1 ag confirm: 55; Ga16 nonsel ag: inactive; TAAR1 desensitize: inactive; Ga16 antag count: inactive

How did O=C(CC1Nc2ccccc2NC1=O)NCCc1ccccc1 (centres undefined) do in these assays?
LANA-H2B inh: inactive; TRPN1 ag: inactive; TRPML3 agonist: inactive; TAAR1 agonist: 90.8; TAAR1 antag: 57.3; GPR7 antag: inactive; TAAR1 ag confirm: 98.3; Ga16 nonsel ag: inactive; TAAR1 desensitize: 73.6; Ga16 antag count: inactive

Results for O=C(COC(=O)Cc1c(F)cccc1Cl)NC(=O)c1ccccc1 ?
LANA-H2B inh: inactive; TAAR1 agonist: inactive; TAAR1 antag: inactive; GPR7 antag: inactive

Results for BrC(=C\c1ccccc1)/C=N/n1cnnc1 ?
TRPN1 ag: inactive; TRPML3 agonist: inactive; TAAR1 agonist: 98.2; TAAR1 antag: inactive; GPR7 antag: inactive; TAAR1 ag confirm: 38.1; Ga16 nonsel ag: 37.5; TAAR1 desensitize: inactive; Ga16 antag count: inactive

How did CC(=O)O[C@H]1C=C[C@@H](NC(=O)OC(C)(C)C)C1 do in these assays?
TAAR1 agonist: inactive; TAAR1 antag: inactive

How did COCc1[nH]nc2c1C(c1ccc(F)cc1)NC2=O (centres undefined) do in these assays?
TAAR1 agonist: inactive; TAAR1 antag: inactive

What do the screens show for `CCc1ccc(N=C2NC(=O)/C(=C/c3cc(OC)c(O)c(OC)c3)S2)cc1`?
LANA-H2B inh: inactive; TAAR1 agonist: inactive; TAAR1 antag: inactive; GPR7 antag: inactive
